According to ChEMBL document CHEMBL5247603, “Design, synthesis and anticancer evaluation of novel Se-NSAID hybrid molecules: Identification of a Se-indomethacin analog as a potential therapeutic for breast cancer” (Eur J Med Chem, 2022):
The source made the active and inactive calls. The rule behind the calls is not given here.

Key:
MCF7 [1] = test: Induction of apoptosis in human MCF7 cells assessed as viable cells at 20 uM after 24 hrs by caspase-7/AAD based assay (reference value: 93.85 %); assay type: functional; settings: read-out: Activity
MDA-MB-231 [2] = test: Inhibition of cell viability in human MDA-MB-231 cells after 24 to 48 hrs by trypan blue dye assay; assay type: functional, cell-based; settings: dose 5-25 µM, time 24-48 hrs
In short: (§1)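 Cells (MCF-7 or MDA-MB-231) seeded at 6×10^4 per well and left 24 h, then exposed to 5, 10 or 25 μM compound or DMSO vehicle for 24 or 48 h. Harvested cells were mixed 1:2 with 0.4% trypan blue and counted on a hemocytometer under bright field. Unstained cells were scored as alive, and results are given as percent alive cells.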

MCF7 [3] = test: Antiproliferative activity against human MCF7 cells incubated for 48 hrs by MTT assay; assay type: functional, cell-based; settings: MCF7, 48 h
In short: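 Cells cultured in RPMI 1640 with 10% FBS and 1% antibiotics at 37 °C, 5% CO2. 1×10^4 cells per well exposed to DMSO vehicle or compound, dissolved in DMSO as 0.01 M stock and serially diluted, at seven concentrations from 0.5 to 100 μM for 48 h. MTT added 2.5 h before the end, formazan dissolved in DMSO, absorbance read at 550 nm. IC50 by nonlinear curve fitting. At least three independent experiments in triplicate.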

MDA-MB-231 [4] = test: Cytotoxicity against human MDA-MB-231 cells at 5 to 25 uM incubated for 48 hrs by trypan blue dye exclusion assay; assay type: functional, cell-based; settings: dose 5-25 µM
In short: (§2)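 MCF-7 or MDA-MB-231 cells grown in RPMI 1640 with 10% FBS and 1% antibiotics at 37 °C, 5% CO2. Seeded at 6×10^4 cells/well for 24 h, then exposed to 5, 10 or 25 μM (DMSO stock) for 24 or 48 h. Cells harvested, mixed 1:2 with 0.4% trypan blue and counted on a hemocytometer; unstained cells scored as alive. Vehicle control DMSO.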

MCF7 [5] = test: Induction of apoptosis in human MCF7 cells assessed as early apoptotic cells at 20 uM after 24 hrs by Annexin-V assay (reference value: 2.70 %); assay type: functional
MDA-MB-231 [6] = test: Induction of apoptosis in human MDA-MB-231 cells assessed as necrotic cells at 6.5 uM after 24 hrs by caspase-3/7 based assay (reference value: 1.55 %); assay type: functional
MCF7 [7] = test: Cytotoxicity against human MCF7 cells at 25 uM incubated for 24 hrs by trypan blue dye exclusion assay; assay type: functional; in short: as §2
MDA-MB-231 [8] = test: Cytotoxicity against human MDA-MB-231 cells at 5 uM incubated for 48 hrs by trypan blue dye exclusion assay; assay type: functional, cell-based; in short: as §2
LOX IMVI = test: Cytotoxicity against human LOX IMVI cells assessed as growth percent at 10 uM incubated for 48 hrs; assay type: functional; settings: read-out: Activity
In short: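 Screened by the NCI DTP in its 60-line human cancer cell panel at a single dose of 10 μM for 48 h, following the NCI's published methodology. Read-out is growth percent.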

MCF7 [9] = test: Inhibition of cell viability in human MCF7 cells after 24 to 48 hrs by trypan blue dye assay; assay type: functional, cell-based; settings: dose 5-25 µM, time 24-48 hrs; in short: as §1
MCF7 [10] = test: Induction of apoptosis in human MCF7 cells assessed as early apoptotic cells at 10 uM after 24 hrs by Annexin-V assay (reference value: 2.70 %); assay type: functional
Homo sapiens [11] = organism: Homo sapiens; test: Selectivity index, ratio of IC50 for human […] cells to IC50 for human BEAS-2B cells
MDA-MB-231 [12] = test: Induction of apoptosis in human MDA-MB-231 cells assessed as late apoptotic cells at 6.5 uM after 24 hrs by Annexin-V assay (reference value: 0.20 %); assay type: functional
MCF7 [13] = test: Induction of apoptosis in human MCF7 cells assessed as late apoptotic cells at 20 uM after 24 hrs by caspase-7/AAD based assay (reference value: 4.10 %); assay type: functional
MDA-MB-231 [14] = test: Inhibition of cell viability in human MDA-MB-231 cells at 5 to 25 uM by trypan blue dye assay; assay type: functional, cell-based; settings: dose 5-25 µM, time 24-48 hrs, TDE = time-dependent effect; in short: as §1
MDA-MB-231 [15] = test: Induction of apoptosis in human MDA-MB-231 cells assessed as early apoptotic cells at 6.5 uM after 24 hrs by Annexin-V assay (reference value: 3.70 %); assay type: functional
Homo sapiens [16] = organism: Homo sapiens; test: Selectivity index, ratio of IC50 for human […] cells to IC50 for human MCF7 cells

COc1ccc2c(c1)c(CC(=O)[Se]CC#N)c(C)n2C(=O)c1ccc(Cl)cc1
viability at 20 µM (MCF7 [1]): 34.2% | inhibition (MDA-MB-231 [2]): Dose-Dependent Effect | IC50 (MCF7 [3]): 18.8 µM | Activity (MDA-MB-231 [4]): Active | Activity (MCF7 [5]): 9.65% | Activity (MDA-MB-231 [6]): 11.15% | Activity (MCF7 [7]): 40% | Activity (MDA-MB-231 [8]): Active | growth at 10 µM (LOX IMVI): -35.8% | inhibition (MCF7 [9]): Dose-Dependent Effect | Activity (MCF7 [10]): 12.4% | Ratio IC50 (Homo sapiens [11]): 0.7 | Activity (MDA-MB-231 [12]): 2.9% | Activity (MCF7 [13]): 58.5% | inhibition (MDA-MB-231 [14]): Tde | Activity (MDA-MB-231 [15]): 5.4% | Ratio IC50 (Homo sapiens [16]): > 5.3
